According to ChEMBL document CHEMBL1138195, “Highly chiral muscarinic ligands: the discovery of (2S,2'R,3'S,5'R)-1-methyl-2-(2-methyl-1,3-oxathiolan-5-yl)pyrrolidine 3-sulfoxide methyl iodide, a potent, functionally selective, M2 partial agonist” (J Med Chem, 2006):

What was measured:
[1] = molecular target: T1, Muscarinic acetylcholine receptor M2 (Homo sapiens) (UniProt P08172); test: Efficacy of agonist at muscarinic M2 receptor in guinea pig atrium as ratio of Ka/ED50; format: functional, tissue-based; conditions: Cavia porcellus; Cardiac atrium; target entry is the homologue from another species
T1 sequence (whole entry): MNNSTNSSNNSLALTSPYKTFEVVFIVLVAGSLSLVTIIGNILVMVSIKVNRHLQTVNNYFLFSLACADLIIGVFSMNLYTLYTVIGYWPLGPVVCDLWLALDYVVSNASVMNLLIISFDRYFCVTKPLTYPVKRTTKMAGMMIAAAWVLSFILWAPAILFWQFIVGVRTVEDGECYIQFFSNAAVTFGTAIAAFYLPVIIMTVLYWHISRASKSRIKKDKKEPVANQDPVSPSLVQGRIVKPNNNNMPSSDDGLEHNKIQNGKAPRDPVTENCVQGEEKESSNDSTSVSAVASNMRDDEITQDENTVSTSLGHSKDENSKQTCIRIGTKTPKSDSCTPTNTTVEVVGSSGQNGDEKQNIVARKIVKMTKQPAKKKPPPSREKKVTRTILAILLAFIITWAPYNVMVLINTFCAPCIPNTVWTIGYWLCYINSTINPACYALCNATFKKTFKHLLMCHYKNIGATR
Procedure, shortened: (§1)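 Functional affinity constants (Ka) obtained in the atrium and ileum preparations. Full agonists: Furchgott-Bursztyn method. Partial agonists: Waud method, comparing their concentration-response curves with arecaidine propargyl ester, with equieffective concentrations read graphically. Ka was then related to ED50.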

[2] = molecular target: T2, Muscarinic acetylcholine receptor M1 (Homo sapiens) (UniProt P11229); test: Antagonist affinity at muscarinic M1 receptor in rabbit vas deferens; format: functional, tissue-based; conditions: Oryctolagus cuniculus, target entry is the homologue from another species
T2 sequence (whole entry): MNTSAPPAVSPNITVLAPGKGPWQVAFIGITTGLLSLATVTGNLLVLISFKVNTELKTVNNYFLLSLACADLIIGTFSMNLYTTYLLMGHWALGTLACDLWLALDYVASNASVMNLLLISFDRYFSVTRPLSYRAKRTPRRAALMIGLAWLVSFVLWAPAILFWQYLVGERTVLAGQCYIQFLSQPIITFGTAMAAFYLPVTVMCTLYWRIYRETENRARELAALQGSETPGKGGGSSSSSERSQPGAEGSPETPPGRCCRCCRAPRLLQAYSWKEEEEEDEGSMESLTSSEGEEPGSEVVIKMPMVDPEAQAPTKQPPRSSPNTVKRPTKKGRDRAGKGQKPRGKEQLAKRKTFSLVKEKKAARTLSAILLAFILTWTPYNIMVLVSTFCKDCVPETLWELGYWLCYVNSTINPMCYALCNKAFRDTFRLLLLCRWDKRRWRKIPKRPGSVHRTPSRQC
Procedure, shortened: (§2)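 Field-stimulated (0.1 ms, 2 Hz, 10-15 V), contractions recorded isometrically after 1 h equilibration. Cumulative dose-response curves against p-Cl-McN-A-343 reference. Antagonists incubated 60 min before the repeat curve. Reported as pD2 (-log ED50) with intrinsic activity, or as pKb.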

[3] = molecular target: T3, Muscarinic acetylcholine receptor M2 (Homo sapiens, UniProt P08172); test: Binding affinity to cloned human muscarinic M2 receptor expressed in CHO cells; format: cell-based
T3 sequence (P08172 whole entry): T1 sequence (whole entry)
Procedure, shortened: (§3)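 Membranes from CHO cells stably expressing human hm2, hm4 or hm5 receptors, at 70, 50 and 25 µg/mL protein respectively. 0.2 nM [3H]NMS displaced by unlabelled ligand for 120 min at room temperature, in 25 mM sodium phosphate with 5 mM MgCl2, pH 7.4. Rapid filtration, then scintillation counting. Mean of at least three experiments.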

[4] = molecular target: Muscarinic acetylcholine receptor M3 (Homo sapiens, UniProt P20309); test: Binding affinity to cloned human muscarinic M3 receptor expressed in CHO cells; format: cell-based
Muscarinic acetylcholine receptor M3, sequence (P20309 whole entry): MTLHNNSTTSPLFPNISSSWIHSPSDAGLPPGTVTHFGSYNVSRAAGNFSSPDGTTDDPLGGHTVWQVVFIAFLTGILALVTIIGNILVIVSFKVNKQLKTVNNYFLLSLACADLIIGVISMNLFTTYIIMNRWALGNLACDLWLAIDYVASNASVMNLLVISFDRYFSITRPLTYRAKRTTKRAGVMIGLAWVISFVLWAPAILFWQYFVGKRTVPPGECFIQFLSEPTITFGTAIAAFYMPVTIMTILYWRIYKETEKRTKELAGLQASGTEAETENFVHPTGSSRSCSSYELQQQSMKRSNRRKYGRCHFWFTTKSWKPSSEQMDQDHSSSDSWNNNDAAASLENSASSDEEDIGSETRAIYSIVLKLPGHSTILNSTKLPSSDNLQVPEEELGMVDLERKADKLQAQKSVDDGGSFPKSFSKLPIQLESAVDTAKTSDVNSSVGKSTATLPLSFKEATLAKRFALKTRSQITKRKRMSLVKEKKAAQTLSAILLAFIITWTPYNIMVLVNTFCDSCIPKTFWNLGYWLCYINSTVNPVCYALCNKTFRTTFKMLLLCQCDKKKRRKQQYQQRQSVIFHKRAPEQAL

[5] = molecular target: T4, Muscarinic acetylcholine receptor M1 (Homo sapiens, UniProt P11229); test: Binding affinity to cloned human muscarinic M1 receptor expressed in CHO cells; format: cell-based
T4 sequence (P11229 whole entry): T2 sequence (whole entry)

[6] = molecular target: T5, Muscarinic acetylcholine receptor M4 (Homo sapiens, UniProt P08173); test: Binding affinity to cloned human muscarinic M4 receptor expressed in CHO cells; format: cell-based; procedure, shortened: as §3
T5 sequence (P08173 whole entry): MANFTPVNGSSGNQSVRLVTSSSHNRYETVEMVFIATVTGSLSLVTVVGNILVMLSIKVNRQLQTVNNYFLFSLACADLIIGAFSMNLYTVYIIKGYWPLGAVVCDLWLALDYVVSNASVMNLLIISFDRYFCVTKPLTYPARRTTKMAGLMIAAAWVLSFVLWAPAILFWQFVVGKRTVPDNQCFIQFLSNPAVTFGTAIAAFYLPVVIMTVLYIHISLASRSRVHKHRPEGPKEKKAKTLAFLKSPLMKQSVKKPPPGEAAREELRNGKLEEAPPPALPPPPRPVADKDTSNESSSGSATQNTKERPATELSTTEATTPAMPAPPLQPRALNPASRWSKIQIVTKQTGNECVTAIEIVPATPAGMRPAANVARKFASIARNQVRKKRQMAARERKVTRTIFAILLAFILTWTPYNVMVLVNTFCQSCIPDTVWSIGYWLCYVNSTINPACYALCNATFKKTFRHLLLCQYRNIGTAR

[7] = molecular target: T6, Muscarinic acetylcholine receptor M4 (Homo sapiens) (UniProt P08173); test: Antagonist affinity at muscarinic M4 receptor in guinea pig lung strips; format: functional; conditions: Cavia porcellus, target entry is the homologue from another species
T6 sequence (whole entry): T5 sequence (P08173 whole entry)
Procedure, shortened: (§4)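 Isolated guinea pig tissue contractions, measured against arecaidine propargyl ester control curves. Agonists: cumulative dose-response curve after a 30 min wash, responses as % of the control maximum. Antagonists: 60 min incubation, then a new agonist curve. Parallel time-control tissues were run. Values expressed as pD2 (-log ED50) with intrinsic activity, or as pKb (-log Kb).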

[8] = molecular target: T7, Muscarinic acetylcholine receptor M5 (Homo sapiens, UniProt P08912); test: Binding affinity to cloned human muscarinic M5 receptor expressed in CHO cells; format: cell-based; procedure, shortened: as §3
T7 sequence (P08912 whole entry): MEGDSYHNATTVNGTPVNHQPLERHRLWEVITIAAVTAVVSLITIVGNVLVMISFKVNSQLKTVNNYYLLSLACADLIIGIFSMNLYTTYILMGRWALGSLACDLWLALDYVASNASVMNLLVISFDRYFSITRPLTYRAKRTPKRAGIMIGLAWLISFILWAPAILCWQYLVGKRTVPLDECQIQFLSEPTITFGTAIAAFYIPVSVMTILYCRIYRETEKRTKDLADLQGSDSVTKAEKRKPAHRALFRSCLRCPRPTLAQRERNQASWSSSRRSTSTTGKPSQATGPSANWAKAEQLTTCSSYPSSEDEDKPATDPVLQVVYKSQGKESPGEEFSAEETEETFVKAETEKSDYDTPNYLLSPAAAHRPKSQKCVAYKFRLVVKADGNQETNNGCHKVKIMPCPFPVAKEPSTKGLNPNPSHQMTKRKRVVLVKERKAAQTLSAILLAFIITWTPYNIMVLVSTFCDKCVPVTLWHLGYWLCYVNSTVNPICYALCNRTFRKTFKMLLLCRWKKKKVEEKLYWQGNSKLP

[9] = molecular target: Muscarinic acetylcholine receptor M3 (Cavia porcellus) (UniProt Q8VH26); test: Efficacy of agonist at muscarinic M3 receptor in guinea pig ileum as ratio of Ka/ED50; format: functional, tissue-based; procedure, shortened: as §1
Muscarinic acetylcholine receptor M3 (Cavia porcellus), sequence (Q8VH26 1-587): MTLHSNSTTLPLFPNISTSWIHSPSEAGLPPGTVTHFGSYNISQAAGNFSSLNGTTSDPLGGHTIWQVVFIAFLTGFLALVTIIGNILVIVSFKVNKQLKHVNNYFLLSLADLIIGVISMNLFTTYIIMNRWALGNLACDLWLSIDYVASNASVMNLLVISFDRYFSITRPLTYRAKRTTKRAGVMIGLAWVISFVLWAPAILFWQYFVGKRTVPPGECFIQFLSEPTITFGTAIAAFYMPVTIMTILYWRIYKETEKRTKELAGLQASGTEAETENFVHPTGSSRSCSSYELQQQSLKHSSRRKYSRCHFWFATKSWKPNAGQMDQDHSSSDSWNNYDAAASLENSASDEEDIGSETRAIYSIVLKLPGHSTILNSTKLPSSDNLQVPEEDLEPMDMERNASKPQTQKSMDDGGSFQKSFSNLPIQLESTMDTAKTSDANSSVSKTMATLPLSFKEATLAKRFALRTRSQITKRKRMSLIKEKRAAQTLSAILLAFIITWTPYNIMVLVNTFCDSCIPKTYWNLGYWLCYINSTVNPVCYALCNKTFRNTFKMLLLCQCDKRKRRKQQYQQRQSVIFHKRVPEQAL

[10] = molecular target: T1, Muscarinic acetylcholine receptor M2 (Homo sapiens); test: Agonist potency at muscarinic M2 receptor in guinea pig atrium; format: functional, tissue-based; conditions: Cavia porcellus; Cardiac atrium; target entry is the homologue from another species
Procedure, shortened: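 Guinea pig left atria in PSS at 30 °C, paced by square-wave pulses (1 ms, 1 Hz, 5-10 V). Inotropic force recorded isometrically after 2 h equilibration, with cumulative dose-response curves to arecaidine propargyl ester as reference. Antagonists incubated 60 min after a 30 min wash, then the curve was repeated. Values given as pD2 with intrinsic activity, or as pKb.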

[11] = molecular target: Muscarinic acetylcholine receptor M3 (Cavia porcellus) (UniProt Q8VH26); test: Agonist potency at muscarinic M3 receptor in guinea pig ileum; format: functional, tissue-based; procedure, shortened: as §4
[12] = molecular target: T2, Muscarinic acetylcholine receptor M1 (Homo sapiens); test: Agonist potency at muscarinic M1 receptor in rabbit vas deferens; format: functional, tissue-based; conditions: Oryctolagus cuniculus, target entry is the homologue from another species; procedure, shortened: as §2
[13] = molecular target: T6, Muscarinic acetylcholine receptor M4 (Homo sapiens); test: Agonist potency at muscarinic M4 receptor in guinea pig lung strips; format: functional; conditions: Cavia porcellus, target entry is the homologue from another species; procedure, shortened: as §4
[14] = molecular target: Muscarinic acetylcholine receptor M3 (Cavia porcellus) (UniProt Q8VH26); test: Antagonist affinity at muscarinic M3 receptor in guinea pig ileum; format: functional, tissue-based; procedure, shortened: as §4

C[C@@H]1O[C@H]([C@H]2CCC[N+]2(C)C)C[S@@+]1[O-]
Ratio [1]: 12 | pKb [2]: < 5 | Ki [3]: 9.33 µM | Ki [4]: > 100 µM | Ki [5]: > 100 µM | Ki [6]: > 100 µM | pKb [7]: < 5 | Ki [8]: > 100 µM | Ratio [9]: 7 | -logKa [10]: 5.11 | Activity [10]: 0.58 | pD2 [10]: 6.11 | -logKa [11]: 4.87 | Activity [11]: 1 | pD2 [11]: 5.58

C#CCOC(=O)C1=CCCN(C)C1 [ARECAIDINE PROPARGYL ESTER]
pD2 [12]: 7.14 | pD2 [13]: 5.56 | Ki [3]: 0.0871 µM | Ki [4]: 0.851 µM | Ki [5]: 1.23 µM | Ki [6]: 0.977 µM | Ki [8]: 0.933 µM | Activity [10]: 1 | pD2 [10]: 8.67 | Activity [11]: 1 | pD2 [11]: 7.64

C[C@@H]1O[C@H]([C@@H]2CCC[N+]2(C)C)C[S@@+]1[O-]
Ratio [1]: 58 | pKb [2]: < 5 | Ki [3]: 15.5 µM | Ki [4]: 33.9 µM | Ki [5]: 93.3 µM | Ki [6]: 46.8 µM | pKb [7]: < 5 | Ki [8]: 33.9 µM | Ratio [9]: 1 | -logKa [10]: 4.64 | Activity [10]: 0.56 | pD2 [10]: 6.37 | -logKa [11]: 4.59 | Activity [11]: 0.54 | pD2 [11]: 4.62

C[C@@H]1O[C@H]([C@@H]2CCC[N+]2(C)C)C[S@+]1[O-]
Ratio [1]: 84 | pKb [2]: < 5 | Ki [3]: 51.3 µM | Ki [4]: > 100 µM | Ki [5]: > 100 µM | Ki [6]: > 100 µM | pKb [7]: < 5 | pKb [14]: < 5 | Ki [8]: > 100 µM | -logKa [10]: 6.13 | Activity [10]: 0.41 | pD2 [10]: 7.65 | Activity [11]: 0

C[C@H]1O[C@@H](C[N+](C)(C)C)C[S+]1[O-] (single isomer, unassigned; (-))
Ratio [1]: 28 | Ratio [9]: 37 | -logKa [10]: 5.22 | pD2 [10]: 6.66 | -logKa [11]: 5.38 | pD2 [11]: 6.95

C[N+](C)(C)CC#CCOC(=O)Nc1ccc(Cl)cc1
pD2 [12]: 6.33 | Ki [3]: 3.24 µM | Ki [4]: 2.4 µM | Ki [5]: 1.95 µM | Ki [6]: 9.12 µM | Ki [8]: 3.8 µM
